# According to ChEMBL document CHEMBL1121429, “Soft drugs. 1. Labile quaternary ammonium salts as soft antimicrobials” (J Med Chem, 1980):
# Experiments:
# Format in all cases: functional
# [1] = test system: Staphylococcus aureus; assay: Sterilization time for contact germicidal efficiency (CGE) of salt was tested against at Staphylococcus aureus at pH 6.0, concentration 1016 ppm
# How it was run: (§1)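 Staphylococcus aureus ATCC 6538, overnight broth culture at 6-8 × 10^6 cfu/mL; 0.2 mL inoculated into 5 mL of buffered quaternary salt solution pre-held 30 min at room temperature. Loop subcultures (3 mm) taken at 0.5-30 min intervals into nutrient broth, incubated at 37 °C for 7 days and read daily. The endpoint is the earliest time giving a growth-free subculture.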
# [2] = test system: Staphylococcus aureus; assay: Sterilization time for contact germicidal efficiency (CGE) of salt was tested against Staphylococcus aureus at pH 7.0, concentration 896.0 ppm
# How it was run: (§2)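 Test solutions of the quaternary salt in buffer stood 30 min at room temperature. 0.2 mL of overnight broth culture was added to 5 mL of solution. Inocula: S. aureus ATCC 6538 6-8 × 10^6 cfu/mL, P. aeruginosa ATCC 9027 12-13 × 10^6/mL, S. pyogenes ATCC 19615 5 × 10^6 cfu/mL. At 0.5-30 min intervals a loop was subcultured into nutrient broth and incubated 7 days at 37 °C. Sterilization time is the first interval giving no growth.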
# [3] = test system: Staphylococcus aureus; assay: Sterilization time for contact germicidal efficiency (CGE) of salt was tested against Staphylococcus aureus at pH 7.0, concentration 1010.9 ppm; how it was run: as §2
# [4] = test system: Streptococcus pyogenes; assay: Sterilization time for contact germicidal efficiency (CGE) of salt was tested against at Streptococcus pyogenes at pH 7.0, concentration 1010 ppm
# How it was run: (§3)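 Streptococcus pyogenes ATCC 19615 overnight culture, 5 × 10^6 cfu/mL; 0.2 mL into 5 mL test solution of salt in buffer, left 30 min at room temperature beforehand. At timed intervals (0.5 to 30 min), a 3-mm loop was transferred to sterile nutrient broth and incubated at 37 °C for 7 days. Sterilization time is the shortest interval without growth; buffer-only and viability controls were run.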
# [5] = test system: Pseudomonas aeruginosa; assay: Minimum inhibitory concentration of salt was tested against Pseudomonas aeruginosa at 0.1 M NaH2PO4 adjusted to pH 7.0
# [6] = test system: Staphylococcus aureus; assay: Sterilization time for contact germicidal efficiency (CGE) of salt was tested against at Staphylococcus aureus at pH 7.0, concentration 1010 ppm; how it was run: as §1
# [7] = test system: Pseudomonas aeruginosa; assay: Sterilization time for contact germicidal efficiency (CGE) of salt was tested against at Pseudomonas aeruginosa at pH 6.0, concentration 1016 ppm; how it was run: as §2
# [8] = test system: Pseudomonas aeruginosa; assay: Sterilization time for contact germicidal efficiency (CGE) of salt was tested against at Pseudomonas aeruginosa at pH 7.0, concentration 1010 ppm; how it was run: as §2
# [9] = test system: Pseudomonas aeruginosa; assay: Sterilization time for contact germicidal efficiency (CGE) of salt was tested against at Pseudomonas aeruginosa at pH 7.0, concentration 896.0 ppm; how it was run: as §2
# [10] = test system: Pseudomonas aeruginosa; assay: Sterilization time for contact germicidal efficiency (CGE) of salt was tested against at Pseudomonas aeruginosa at pH 7.0, concentration 1010.9 ppm; how it was run: as §2
# [11] = test system: Pseudomonas aeruginosa; assay: Sterilization time for contact germicidal efficiency (CGE) of salt was tested against at Pseudomonas aeruginosa at pH 8.0, concentration 1013 ppm
# How it was run: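 Pseudomonas aeruginosa ATCC 9027 overnight broth culture (12-13 × 10^6 organisms/mL); 0.2 mL added to 5 mL buffered salt solution held 30 min at room temperature. At intervals from 0.5 to 30 min, a 3-mm loop was subcultured into nutrient broth and incubated at 37 °C for 7 days. Sterilization time is the shortest interval whose subculture gave no growth.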
# [12] = test system: Streptococcus pyogenes; assay: Sterilization time for contact germicidal efficiency (CGE) of salt was tested against at Streptococcus pyogenes at pH 8.0, concentration 1013 ppm; how it was run: as §3
# [13] = test system: Streptococcus pyogenes; assay: Sterilization time for contact germicidal efficiency (CGE) of salt was tested against at Streptococcus pyogenes at pH 6.0, concentration 1016 ppm; how it was run: as §3
# [14] = test system: Staphylococcus aureus; assay: Sterilization time for contact germicidal efficiency (CGE) of salt was tested against at Staphylococcus aureus at pH 8.0, concentration 1013 ppm; how it was run: as §1
# [15] = test system: Streptococcus pyogenes; assay: Sterilization time for contact germicidal efficiency (CGE) of salt was tested against at Streptococcus pyogenes at pH 7.0, concentration 896.0 ppm; how it was run: as §3
# [16] = test system: Streptococcus pyogenes; assay: Sterilization time for contact germicidal efficiency (CGE) of salt was tested against at Streptococcus pyogenes at pH 7.0, concentration 1010.9 ppm; how it was run: as §3
# [17] = test system: Salmonella typhimurium; assay: (§4) Minimum inhibitory concentration of salt was tested against Salmonella Typhimurium […] at 0.1 M NaH2PO4 adjusted to pH 7.0; conditions: Salmonella enterica
# How it was run: (§5)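 Bacteria grown 18-20 h at 37 °C in tryptose phosphate broth, adjusted to OD650 0.01, then diluted into double-strength medium to about 2 × 10^5 viable organisms/mL. Compound in 0.1 M NaH2PO4 pH 7.0 was serially twofold diluted into sterile water and added 1:1 to the cultures. MIC read after 18-20 h at 37 °C, with viability, sterility and buffer controls.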
# [18] = test system: Streptococcus pyogenes; assay: Sterilization time for contact germicidal efficiency (CGE) of salt was tested against at Streptococcus pyogenes at pH 7.0, concentration 1035.9 ppm; how it was run: as §3
# [19] = test system: Staphylococcus aureus; assay: Sterilization time for contact germicidal efficiency (CGE) of salt was tested against Staphylococcus aureus at pH 7.0, concentration 1035.9 ppm; how it was run: as §2
# [20] = test system: Pseudomonas aeruginosa; assay: Sterilization time for contact germicidal efficiency (CGE) of salt was tested against at Pseudomonas aeruginosa at pH 7.0, concentration 1035.9 ppm; how it was run: as §2
# [21] = test system: Bacillus subtilis; assay: Minimum inhibitory concentration of salt was tested against Bacillus subtilis at 0.1 M NaH2PO4 adjusted to pH 7.0
# [22] = test system: Staphylococcus aureus; assay: Sterilization time for contact germicidal efficiency (CGE) of salt was tested against at Staphylococcus aureus at pH 8.0, concentration 1008 ppm
# [23] = test system: Streptococcus pyogenes; assay: Minimum inhibitory concentration of salt was tested against Streptococcus pyogenes aureus at 0.1 M NaH2PO4 adjusted to pH 7.0
# [24] = test system: Streptococcus pyogenes; assay: Sterilization time for contact germicidal efficiency (CGE) of salt was tested against at Streptococcus pyogenes at pH 7.0, concentration 1026 ppm
# [25] = test system: Staphylococcus aureus; assay: Minimum inhibitory concentration of salt was tested against Staphylococcus aureus aureus at 0.1 M NaH2PO4 adjusted to pH 7.0; how it was run: as §5
# [26] = test system: Pseudomonas aeruginosa; assay: Sterilization time for contact germicidal efficiency (CGE) of salt was tested against at Pseudomonas aeruginosa at pH 6.0, concentration 1009 ppm
# [27] = test system: Salmonella typhimurium; assay: as §4; conditions: Salmonella enterica; remark: listed apart in the source
# [28] = test system: Staphylococcus aureus; assay: Sterilization time for contact germicidal efficiency (CGE) of salt was tested against at Staphylococcus aureus at pH 6.0, concentration 1009 ppm
# [29] = test system: Pseudomonas aeruginosa; assay: Sterilization time for contact germicidal efficiency (CGE) of salt was tested against at Pseudomonas aeruginosa at pH 7.0, concentration 1026 ppm
# [30] = test system: Streptococcus pyogenes; assay: Sterilization time for contact germicidal efficiency (CGE) of salt was tested against at Streptococcus pyogenes at pH 6.0, concentration 1009 ppm
# [31] = test system: Pseudomonas aeruginosa; assay: Sterilization time for contact germicidal efficiency (CGE) of salt was tested against at Pseudomonas aeruginosa at pH 8.0, concentration 1008 ppm
# [32] = test system: Staphylococcus aureus; assay: Sterilization time for contact germicidal efficiency (CGE) of salt was tested against at Staphylococcus aureus at pH 7.0, concentration 1026 ppm
# [33] = test system: Staphylococcus aureus; assay: Sterilization time for contact germicidal efficiency (CGE) of salt was tested against Staphylococcus aureus at pH 7.0, concentration 1026 ppm
# [34] = test system: Streptococcus pyogenes; assay: Sterilization time for contact germicidal efficiency (CGE) of salt was tested against at Streptococcus pyogenes at pH 8.0, concentration 1008 ppm
smiles,measurement,setting,value
CCCCCCCCCCCC(=O)OC[n+]1ccccc1.[Cl-],Time,[1],1 min
same,Time,[2],0.5 min
same,Time,[3],0.5 min
same,Time,[4],0.5 min
same,MIC,[5],512 µg/mL
same,Time,[6],0.5 min
same,Time,[7],0.5 min
same,Time,[8],0.5 min
same,Time,[9],0.5 min
same,Time,[10],0.5 min
same,Time,[11],2 min
same,Time,[12],7 min
same,Time,[13],0.5 min
same,Time,[14],0.5 min
same,Time,[15],0.5 min
same,Time,[16],0.5 min
CCCCCCCC(=O)OC[n+]1ccccc1.[Cl-],MIC,[17],1060 µg/mL
same,Time,[18],>30 min
same,Time,[19],>30 min
same,Time,[20],>30 min
CCCCCCCCCCCC(=O)OC[N+]12CCN(CC1)CC2.[Cl-],MIC,[21],32.8 µg/mL
same,Time,[22],0.5 min
same,MIC,[23],32.8 µg/mL
same,Time,[24],0.5 min
same,MIC,[5],1050 µg/mL
same,MIC,[25],65.5 µg/mL
same,Time,[26],0.5 min
same,MIC,[27],524 µg/mL
same,Time,[28],7 min
same,Time,[29],3 min
same,Time,[30],0.5 min
same,Time,[31],4 min
same,Time,[32],0.5 min
same,Time,[33],0.5 min
same,Time,[34],3 min
